Measured values reported in ChEMBL document CHEMBL4184148 (Bioorg Med Chem Lett, 2017).

Tests used:
[1] = target: Myosin light chain kinase 2, skeletal/cardiac muscle (Homo sapiens) (UniProt Q9H1R3); test: Binding affinity to wild-type human partial length MYLK2 (D258 to K570 residues) expressed in Escherichia coli BL21 at 1 uM by Kinomescan method relative to control
[2] = target: Inhibitor of nuclear factor kappa-B kinase subunit beta (Homo sapiens) (UniProt O14920); test: Binding affinity to wild-type human full length IKK-beta (M1 to S756 residues) expressed in HEK293 cells at 1 uM by Kinomescan method relative to control; format: cell-based
Method in brief: (§1)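 Run as one kinome-wide competition binding panel with each compound at a single fixed concentration. Results were plotted as a kinome-wide selectivity map.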

[3] = tested on: Tyrosine-protein kinase ABL1 (Homo sapiens), P00519 [Q252H]; test: Binding affinity to human phosphorylated ABL1 Q252H mutant expressed in HEK293 cells at 1 uM by Kinomescan method relative to control; format: cell-based
[4] = target: Cyclin-dependent kinase-like 2 (Homo sapiens) (UniProt Q92772); test: Binding affinity to wild-type human partial length CDKL2 (M1 to D327 residues) expressed in Escherichia coli BL21 at 1 uM by Kinomescan method relative to control
[5] = target: Dual specificity testis-specific protein kinase 1 (Homo sapiens) (UniProt Q15569); test: Binding affinity to wild-type human full length TESK1 (R37 to S626 residues) expressed in Escherichia coli BL21 at 1 uM by Kinomescan method relative to control
Method in brief: (§2)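 Kinome-wide competition binding panel run by an outside provider, with each compound tested at a single concentration. Activity is read against the kinase panel.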

[6] = target: Casein kinase I isoform alpha (Homo sapiens) (UniProt P48729); test: Binding affinity to wild-type human partial length CSNK1A1 (M1 to L450 residues) expressed in HEK293 cells at 1 uM by Kinomescan method relative to control; format: cell-based
[7] = target: Cyclin-dependent kinase 11A (Homo sapiens) (UniProt Q9UQ88); test: Binding affinity to wild-type human partial length CDC2L2 (D391 to K730 residues) expressed in Escherichia coli BL21 at 1 uM by Kinomescan method relative to control
[8] = target: Serine/threonine-protein kinase Sgk3 (Homo sapiens) (UniProt Q96BR1); test: Binding affinity to wild-type human partial length SGK3 (M119 to L496 residues) expressed in HEK293 cells at 1 uM by Kinomescan method relative to control; format: cell-based
[9] = target: Calcium/calmodulin-dependent protein kinase type 1G (Homo sapiens) (UniProt Q96NX5); test: Binding affinity to wild-type human partial length CAMK1G (M1 to A342 residues) expressed in Escherichia coli BL21 at 1 uM by Kinomescan method relative to control
[10] = target: Beta-adrenergic receptor kinase 1 (Homo sapiens) (UniProt P25098); test: Binding affinity to wild-type human full length GRK2 (M1 to L689 residues) expressed in HEK293 cells at 1 uM by Kinomescan method relative to control; format: cell-based; method in brief: as §1
[11] = tested on: Hepatocyte growth factor receptor (Homo sapiens), P08581 [M1250T]; test: Binding affinity to human partial length MET M1250T mutant (D1010 to S1367 residues) expressed in Escherichia coli BL21 at 1 uM by Kinomescan method relative to control
[12] = target: Tyrosine-protein kinase Mer (Homo sapiens) (UniProt Q12866); test: Binding affinity to wild-type human partial length MERTK (R557 to L884 residues) expressed in Escherichia coli BL21 at 1 uM by Kinomescan method relative to control
[13] = target: Serine/threonine-protein kinase 26 (Homo sapiens) (UniProt Q9P289); test: Binding affinity to wild-type human full length MST4 (M1 to P416 residues) expressed in HEK293 cells at 1 uM by Kinomescan method relative to control; format: cell-based; method in brief: as §1
[14] = target: Serine/threonine-protein kinase D1 (Homo sapiens) (UniProt Q15139); test: Binding affinity to wild-type human partial length PRKD1 (G551 to E870 residues) expressed in Escherichia coli BL21 at 1 uM by Kinomescan method relative to control
[15] = target: Mitogen-activated protein kinase kinase kinase 7 (Homo sapiens) (UniProt O43318); test: Binding affinity to wild-type human partial length TAK1 (M1 to Q303 residues) expressed in HEK293 cells at 1 uM by Kinomescan method relative to control; format: cell-based
[16] = target: Non-receptor tyrosine-protein kinase TYK2 (Homo sapiens) (UniProt P29597); test: Binding affinity to wild-type human partial length TYK2 JH1 catalytic domain (V877 to C1187 residues) expressed in HEK293 cells at 1 uM by Kinomescan method relative to control; format: cell-based
[17] = target: Leucine-rich repeat serine/threonine-protein kinase 2 (Homo sapiens, UniProt Q5S007); test: Inhibition of recombinant GST-tagged human LRRK2 (970 to 2527 residues) catalytic domain expressed in baculovirus expression system by ADAPTA assay
[18] = target: 5'-AMP-activated protein kinase catalytic subunit alpha-1 (Homo sapiens) (UniProt Q13131); test: Binding affinity to wild-type human partial length AMPK alpha1 (M1 to E306 residues) expressed in Escherichia coli BL21 at 1 uM by Kinomescan method relative to control; method in brief: as §2
[19] = target: Mitogen-activated protein kinase kinase kinase kinase 1 (Homo sapiens) (UniProt Q92918); test: Binding affinity to wild-type human full length HPK1 (M1 to R799 residues) expressed in Escherichia coli BL21 at 1 uM by Kinomescan method relative to control; method in brief: as §1
[20] = target: Serine/threonine-protein kinase pim-1 (Homo sapiens) (UniProt P11309); test: Binding affinity to wild-type human partial length PIM1 (A15 to K313 residues) expressed in Escherichia coli BL21 at 1 uM by Kinomescan method relative to control
[21] = target: Calcium/calmodulin-dependent protein kinase type II subunit beta (Homo sapiens) (UniProt Q13554); test: Binding affinity to wild-type human partial length CAMK2B (M1 to Q380 residues) expressed in Escherichia coli BL21 at 1 uM by Kinomescan method relative to control
[22] = target: Mitogen-activated protein kinase 4 (Homo sapiens) (UniProt P31152); test: Binding affinity to wild-type human partial length ERK4 (M1 to L365 residues) expressed in Escherichia coli BL21 at 1 uM by Kinomescan method relative to control
[23] = target: Cyclin-dependent kinase 13 (Homo sapiens) (UniProt Q14004); test: Binding affinity to wild-type human partial length CDC2L5 (H675 to S1054 residues) expressed in HEK293 cells at 1 uM by Kinomescan method relative to control; format: cell-based
[24] = target: Serine/threonine-protein kinase BRSK1 (Homo sapiens) (UniProt Q8TDC3); test: Binding affinity to wild-type human partial length BRSK1 (M1 to E754 residues) expressed in Escherichia coli BL21 at 1 uM by Kinomescan method relative to control
[25] = target: Rhodopsin kinase GRK1 (Homo sapiens) (UniProt Q15835); test: Binding affinity to wild-type human full length GRK1 (M1 to S563 residues) expressed in HEK293 cells at 1 uM by Kinomescan method relative to control; format: cell-based; method in brief: as §1

| Compound | Activity [1] | Activity [2] | Activity [3] | Activity [4] | Activity [5] | Activity [6] | Activity [7] | Activity [8] | Activity [9] | Activity [10] | Activity [11] | Activity [12] | Activity [13] | Activity [14] | Activity [15] | Activity [16] | IC50 [17] | Activity [18] | Activity [19] | Activity [20] | also measured |
| --- | --- | --- | --- | --- | --- | --- | --- | --- | --- | --- | --- | --- | --- | --- | --- | --- | --- | --- | --- | --- | --- |
| CCC(=O)Nc1ccc(C(=O)Nc2ccc(Nc3ncc4c(n3)N(C)c3ccc(C)cc3C(=O)N4C)cc2)cc1 | 56% | 95% | 61% | 100% | 100% | 58% | 88% | 81% | 100% | 90% | 93% | 100% | 98% | 97% | 66% | 58% | 714 nM | 64% | 86% | 85% | Activity [21]: 96%; Activity [22]: 95%; Activity [23]: 100%; Activity [24]: 90%; Activity [25]: 76% |
| C=CC(=O)Nc1ccc(C(=O)Nc2ccc(Nc3ncc4c(n3)N(C)c3ccc(C)cc3C(=O)N4C)cc2)cc1 | 87% | 97% | 85% | 86% | 100% | 86% | 100% | 79% | 100% | 100% | 93% | 80% | 100% | 93% | 96% | 73% | 754 nM | 70% | 100% | 88% | Activity [21]: 100%; Activity [22]: 85%; Activity [23]: 99%; Activity [24]: 100%; Activity [25]: 73% |
